# Assay results as given in article PMC11406655 (Therapeutic Advances in Hematology, 2024).
# Where “and” joins values, the source holds several entries; their conditions need not be identical. Identical values can stand only once.
# Tests used:
# [1] = system: patients with relapsed and/or refractory MDS, CMML, or AML; assay: Clinical response per International Working Group criteria, PFS and OS; format: in vivo, human
# [2] = system: patients with relapsed and/or refractory MDS, CMML, or AML; assay: Safety: adverse events, dose-limiting toxicities and deaths; format: in vivo, human
# Summary of the method: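 Open-label, multicenter part 1 in adults with relapsed/refractory MDS, CMML or secondary AML. The 300 mg dose-expansion cohort took the test compound orally once daily with water only, at about the same time (±4 h), on every day of 28-day cycles. Deaths were split into ⩽30 days or >30 days after the last dose. The analysis covered all patients given at least one dose.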
structure (smiles),measurement,setting,value
CC(=O)N1CCC(Nc2cc(C(=O)NC[C@H](O)CN3CCc4ccccc4C3)ncn2)CC1 [GSK3326595],Best overall response: CR,"[1]; 300 mg once daily oral, n = 17",0 n (%)
same,Best overall response: Disease progression,"[1]; 300 mg once daily oral, n = 17",9 (53) n (%)
same,Best overall response: HI,"[1]; 300 mg once daily oral, n = 17",0 n (%)
same,Best overall response: Not evaluable,"[1]; 300 mg once daily oral, n = 17",3 (18) n (%)
same,Best overall response: PR,"[1]; 300 mg once daily oral, n = 17",0 n (%)
same,Best overall response: SD,"[1]; 300 mg once daily oral, n = 17",4 (24) n (%)
same,Best overall response: SD lasting <8 weeks,"[1]; 300 mg once daily oral, n = 17",2 (12) n (%)
same,Best overall response: SD lasting ⩾8 weeks,"[1]; 300 mg once daily oral, n = 17",2 (12) n (%)
same,Best overall response: mCR,"[1]; 300 mg once daily oral, n = 17",1 (6) n (%)
same,Clinical benefit rate (CR + mCR + PR + SD ⩾8 weeks + HI),"[1]; 300 mg once daily oral, n = 17",3 (18) n (%)
same,Overall response rate (CR + mCR + PR),"[1]; 300 mg once daily oral, n = 17",1 (6) n (%)
same,Best overall response: CR,"[1]; 400 mg once daily oral, n = 13",0 n (%)
same,Best overall response: Disease progression,"[1]; 400 mg once daily oral, n = 13",4 (31) n (%)
same,Best overall response: HI,"[1]; 400 mg once daily oral, n = 13",0 n (%)
same,Best overall response: Not evaluable,"[1]; 400 mg once daily oral, n = 13",4 (31) n (%)
same,Best overall response: PR,"[1]; 400 mg once daily oral, n = 13",0 n (%)
same,Best overall response: SD,"[1]; 400 mg once daily oral, n = 13",5 (38) n (%)
same,Best overall response: SD lasting <8 weeks,"[1]; 400 mg once daily oral, n = 13",3 (23) n (%)
same,Best overall response: SD lasting ⩾8 weeks,"[1]; 400 mg once daily oral, n = 13",2 (15) n (%)
same,Best overall response: mCR,"[1]; 400 mg once daily oral, n = 13",0 n (%)
same,Clinical benefit rate (CR + mCR + PR + SD ⩾8 weeks + HI),"[1]; 400 mg once daily oral, n = 13",2 (15) n (%)
same,Duration of complete marrow remission,"[1]; 1 patient, plain language summary",approximately 8 months
same,Clinical benefit rate (CR + mCR + PR + SD ⩾8 weeks + HI),"[1]; Total, 400 or 300 mg once daily oral, N = 30",5 (17) n (%)
same,Best overall response: CR,"[1]; Total, N = 30",0 n (%)
same,Best overall response: Disease progression,"[1]; Total, N = 30",13 (43) n (%)
same,Best overall response: HI,"[1]; Total, N = 30",0 n (%)
same,Best overall response: Not evaluable,"[1]; Total, N = 30",7 (23) n (%)
same,Best overall response: PR,"[1]; Total, N = 30",0 n (%)
same,Best overall response: SD,"[1]; Total, N = 30",9 (30) n (%)
same,Best overall response: SD lasting <8 weeks,"[1]; Total, N = 30",5 (17) n (%)
same,Best overall response: SD lasting ⩾8 weeks,"[1]; Total, N = 30",4 (13%) n (%) and 4 (13) n (%)
same,Best overall response: mCR,"[1]; Total, N = 30",1 (3%) n (%) and 1 (3) n (%)
same,Overall response rate (CR + mCR + PR),"[1]; Total, N = 30",1 (3) n (%)
same,Patients meeting CBR criteria,"[1]; Total, N = 30",17%
same,Patients not evaluable,"[1]; Total, N = 30",23%
same,Patients with disease progression while on study treatment,"[1]; Total, N = 30",43%
same,Duration of mCR,"[1]; one patient with MDS, 300-mg cohort",245 days
same,Died (during the study),"[2]; 300 mg, n = 17",14 (82%) n (%)
same,GSK3326595-related TEAE: AE leading to study treatment withdrawn,"[2]; 300 mg, n = 17",2 (12) n (%)
same,GSK3326595-related TEAE: Anemia,"[2]; 300 mg, n = 17",2 (12) n (%)
same,GSK3326595-related TEAE: Any SAE,"[2]; 300 mg, n = 17",3 (18) n (%)
same,GSK3326595-related TEAE: Any TEAEs,"[2]; 300 mg, n = 17",13 (76) n (%)
same,GSK3326595-related TEAE: Any grade 3/4 TEAE,"[2]; 300 mg, n = 17",8 (47%) n (%) and 8 (47) n (%)
same,GSK3326595-related TEAE: Decreased appetite,"[2]; 300 mg, n = 17",3 (18) n (%)
same,GSK3326595-related TEAE: Decreased platelet count,"[2]; 300 mg, n = 17",5 (29) n (%)
same,GSK3326595-related TEAE: Dysgeusia,"[2]; 300 mg, n = 17",4 (24) n (%)
same,GSK3326595-related TEAE: Fatal SAE,"[2]; 300 mg, n = 17",1 (6) n (%)
same,GSK3326595-related TEAE: Fatigue,"[2]; 300 mg, n = 17",2 (12) n (%)
same,GSK3326595-related TEAE: Nausea,"[2]; 300 mg, n = 17",4 (24) n (%)
same,GSK3326595-related TEAE: Neutrophil count decreased,"[2]; 300 mg, n = 17",2 (12) n (%)
same,GSK3326595-related TEAE: Thrombocytopenia,"[2]; 300 mg, n = 17",2 (12) n (%)
same,TEAE: AE leading to dose interruption,"[2]; 300 mg, n = 17",10 (59) n (%)
same,TEAE: AE leading to dose reduction,"[2]; 300 mg, n = 17",1 (6) n (%)
same,TEAE: AE leading to study treatment withdrawn,"[2]; 300 mg, n = 17",3 (18) n (%)
same,TEAE: Anemia,"[2]; 300 mg, n = 17",7 (41) n (%)
same,TEAE: Any AE,"[2]; 300 mg, n = 17",17 (100) n (%)
same,TEAE: Any SAE,"[2]; 300 mg, n = 17",12 (71) n (%)
same,TEAE: Decreased appetite,"[2]; 300 mg, n = 17",4 (24) n (%)
same,TEAE: Decreased platelet count,"[2]; 300 mg, n = 17",8 (47) n (%)
same,TEAE: Diarrhea,"[2]; 300 mg, n = 17",7 (41) n (%)
same,TEAE: Dysgeusia,"[2]; 300 mg, n = 17",7 (41) n (%)
same,TEAE: Dyspnea,"[2]; 300 mg, n = 17",6 (35) n (%)
same,TEAE: Fatal SAE,"[2]; 300 mg, n = 17",5 (29%) n (%) and 5 (29) n (%)
same,TEAE: Fatigue,"[2]; 300 mg, n = 17",6 (35) n (%)
same,TEAE: Nausea,"[2]; 300 mg, n = 17",5 (29) n (%)
same,Died (during the study),"[2]; 400 mg, n = 13",11 (85%) n (%)
same,GSK3326595-related TEAE: AE leading to study treatment withdrawn,"[2]; 400 mg, n = 13",0 n (%)
same,GSK3326595-related TEAE: Anemia,"[2]; 400 mg, n = 13",1 (8) n (%)
same,GSK3326595-related TEAE: Any SAE,"[2]; 400 mg, n = 13",3 (23) n (%)
same,GSK3326595-related TEAE: Any TEAEs,"[2]; 400 mg, n = 13",9 (69) n (%)
same,GSK3326595-related TEAE: Any grade 3/4 TEAE,"[2]; 400 mg, n = 13",5 (38%) n (%) and 5 (38) n (%)
same,GSK3326595-related TEAE: Decreased appetite,"[2]; 400 mg, n = 13",1 (8) n (%)
same,GSK3326595-related TEAE: Decreased platelet count,"[2]; 400 mg, n = 13",3 (23) n (%)
same,GSK3326595-related TEAE: Dysgeusia,"[2]; 400 mg, n = 13",3 (23) n (%)
same,GSK3326595-related TEAE: Fatal SAE,"[2]; 400 mg, n = 13",0 n (%)
same,GSK3326595-related TEAE: Fatigue,"[2]; 400 mg, n = 13",4 (31) n (%)
same,GSK3326595-related TEAE: Nausea,"[2]; 400 mg, n = 13",2 (15) n (%)
same,GSK3326595-related TEAE: Neutrophil count decreased,"[2]; 400 mg, n = 13",2 (15) n (%)
same,GSK3326595-related TEAE: Thrombocytopenia,"[2]; 400 mg, n = 13",1 (8) n (%)
